Assays:
Conditions in all cases: stereoisomer not certain
O14A2 I133V = test system: O14A2 I133V
Summary of the method: (§1)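 Each entry records the cell line, G-protein, co-transfected protein and tags used. Methods varied with the source, often transient luciferase assays in mammalian cell lines. A receptor–molecule pair is called responsive (active) if the original authors judged its signal statistically different from baseline and non-responsive (inactive) otherwise.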

O14CZ = test system: O14CZ
Summary of the method: as §1

O14I1 V36A D50N Y216C = test system: O14I1 V36A D50N Y216C
Summary of the method: as §1

O14J1 N3Y = test system: O14J1 N3Y
Summary of the method: as §1

O14K1 D119Y = test system: O14K1 D119Y
Summary of the method: as §1

O2A25 = test system: O2A25
Summary of the method: as §1

O2AE1 = test system: O2AE1
Summary of the method: as §1

O2AJ1 = test system: O2AJ1
Summary of the method: as §1

Measured: odorant receptor agonist call

O2AE1, sequence (as listed by the source): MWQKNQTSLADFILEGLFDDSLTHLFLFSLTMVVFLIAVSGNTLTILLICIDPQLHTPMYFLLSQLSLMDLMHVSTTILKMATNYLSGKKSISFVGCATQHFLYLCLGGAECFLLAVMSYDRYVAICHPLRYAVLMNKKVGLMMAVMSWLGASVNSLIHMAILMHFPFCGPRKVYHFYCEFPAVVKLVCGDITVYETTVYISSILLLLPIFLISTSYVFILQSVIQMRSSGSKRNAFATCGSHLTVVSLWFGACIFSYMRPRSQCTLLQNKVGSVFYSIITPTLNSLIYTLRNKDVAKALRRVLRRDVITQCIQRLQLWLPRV
O14J1 N3Y, sequence (as listed by the source): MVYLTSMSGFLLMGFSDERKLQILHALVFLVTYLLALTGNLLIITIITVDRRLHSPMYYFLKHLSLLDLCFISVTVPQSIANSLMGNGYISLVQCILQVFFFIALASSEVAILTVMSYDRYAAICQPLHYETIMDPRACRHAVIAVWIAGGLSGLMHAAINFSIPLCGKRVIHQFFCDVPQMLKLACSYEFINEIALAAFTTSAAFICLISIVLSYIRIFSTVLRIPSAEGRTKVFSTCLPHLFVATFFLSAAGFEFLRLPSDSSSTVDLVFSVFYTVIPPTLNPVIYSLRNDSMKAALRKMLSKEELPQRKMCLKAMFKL
O14CZ, sequence (as listed by the source): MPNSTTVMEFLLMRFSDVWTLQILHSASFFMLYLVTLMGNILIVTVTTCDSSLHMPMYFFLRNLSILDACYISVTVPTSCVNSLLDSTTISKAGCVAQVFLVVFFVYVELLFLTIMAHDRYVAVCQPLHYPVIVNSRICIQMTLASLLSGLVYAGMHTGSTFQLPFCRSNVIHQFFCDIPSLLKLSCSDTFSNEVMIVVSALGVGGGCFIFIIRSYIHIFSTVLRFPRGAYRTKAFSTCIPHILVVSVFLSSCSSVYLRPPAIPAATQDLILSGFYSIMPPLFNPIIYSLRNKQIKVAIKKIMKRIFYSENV
O2A25, sequence (as listed by the source): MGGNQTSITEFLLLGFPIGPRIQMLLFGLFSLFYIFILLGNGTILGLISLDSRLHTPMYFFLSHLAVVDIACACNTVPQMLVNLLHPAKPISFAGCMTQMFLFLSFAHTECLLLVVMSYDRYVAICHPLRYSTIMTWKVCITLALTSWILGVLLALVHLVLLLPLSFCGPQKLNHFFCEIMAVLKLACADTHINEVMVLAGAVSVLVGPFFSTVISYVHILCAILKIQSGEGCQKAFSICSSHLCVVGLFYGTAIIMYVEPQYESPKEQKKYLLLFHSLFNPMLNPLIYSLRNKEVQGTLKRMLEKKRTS
O14K1 D119Y, sequence (as listed by the source, stated change not applied): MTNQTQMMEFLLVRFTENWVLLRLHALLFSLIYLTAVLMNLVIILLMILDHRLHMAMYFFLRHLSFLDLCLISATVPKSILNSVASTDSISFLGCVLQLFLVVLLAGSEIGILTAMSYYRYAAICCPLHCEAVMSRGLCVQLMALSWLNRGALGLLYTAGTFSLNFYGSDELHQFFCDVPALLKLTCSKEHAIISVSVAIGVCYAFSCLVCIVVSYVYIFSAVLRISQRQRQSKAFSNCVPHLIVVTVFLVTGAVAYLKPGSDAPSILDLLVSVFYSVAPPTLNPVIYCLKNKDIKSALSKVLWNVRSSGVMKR
O2AJ1, sequence (as listed by the source): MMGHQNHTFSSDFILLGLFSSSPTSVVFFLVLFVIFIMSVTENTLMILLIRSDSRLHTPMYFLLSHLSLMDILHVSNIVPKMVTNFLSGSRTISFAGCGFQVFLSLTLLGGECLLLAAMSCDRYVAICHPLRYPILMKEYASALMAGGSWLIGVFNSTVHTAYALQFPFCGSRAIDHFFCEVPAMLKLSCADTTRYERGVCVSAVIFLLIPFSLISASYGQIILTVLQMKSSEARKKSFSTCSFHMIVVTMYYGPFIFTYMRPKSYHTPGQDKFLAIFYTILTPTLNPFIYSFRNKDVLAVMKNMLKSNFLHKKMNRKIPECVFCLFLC
O14A2 I133V, sequence (as listed by the source, stated change not applied): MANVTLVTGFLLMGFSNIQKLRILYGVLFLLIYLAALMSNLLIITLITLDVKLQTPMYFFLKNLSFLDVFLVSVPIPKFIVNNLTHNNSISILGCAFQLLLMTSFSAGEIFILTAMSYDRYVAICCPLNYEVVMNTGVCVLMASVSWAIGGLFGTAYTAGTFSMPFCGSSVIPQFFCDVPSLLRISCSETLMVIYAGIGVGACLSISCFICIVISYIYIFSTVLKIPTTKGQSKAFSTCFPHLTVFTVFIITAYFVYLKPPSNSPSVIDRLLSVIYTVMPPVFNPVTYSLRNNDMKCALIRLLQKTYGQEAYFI

C=CCOC(=O)Cc1ccccc1
inactive: O14A2 I133V | O14CZ | O14I1 V36A D50N Y216C | O14J1 N3Y | O14K1 D119Y | O2A25 | O2AE1 | O2AJ1
